Measurements published in ChEMBL document CHEMBL1159387, “Absolute stereostructures of new arborinane-type triterpenoids and inhibitors of nitric oxide production from Rubia yunnanensis” (J Nat Prod, 2003).

How the values were obtained:
Macrophage [1] = experiment: Inhibition of nitric oxide production in lipopolysaccharide-activated ddY mouse macrophages at 100 uM relative to control; assay type: functional
Outline: (§1)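 Peritoneal macrophages from male ddY mice given 4% thioglycolate i.p. 4 days earlier, plated at 5 × 10^5 cells/well in RPMI 1640 with 5% FCS, 1 h at 37 °C; adherent cells (>95% macrophages) then cultured 20 h with 10 µg/mL LPS plus compound (1-100 µM, DMSO final 0.5%). Nitrite in medium measured by Griess reagent; % inhibition versus LPS-only control, IC50 read graphically, N = 4.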

[2] = Toxicity in lipopolysaccharide-activated ddY mouse macrophages at 100 uM by MTT method; assay type: cell-based; conditions: macrophage
Outline: (§2)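 Peritoneal exudate cells from male ddY mice given 4% thioglycolate i.p. 4 days earlier, plated at 5 × 10^5 cells/well in RPMI 1640 with 5% FCS, 1 h at 37 °C. Non-adherent cells washed off. Adherent macrophages exposed to 10 µg/mL LPS plus compound (DMSO, final 0.5%) for 20 h. MTT added for 4 h, formazan dissolved in 2-propanol/0.04 M HCl, read at 570 nm (ref 655 nm). N=4.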

Macrophage [3] = experiment: Inhibition of nitric oxide production in lipopolysaccharide-activated ddY mouse macrophages at 1 uM relative to control; assay type: functional; outline: as §1
Macrophage [4] = experiment: Inhibition of nitric oxide production in lipopolysaccharide-activated ddY mouse macrophages at 10 uM relative to control; assay type: functional; outline: as §1
Macrophage [5] = experiment: Inhibition of nitric oxide production in lipopolysaccharide-activated ddY mouse macrophages at 30 uM relative to control; assay type: functional; outline: as §1
Macrophage [6] = experiment: Inhibition of nitric oxide production in lipopolysaccharide-activated ddY mouse macrophages at 3 uM relative to control; assay type: functional; outline: as §1
[7] = Toxicity in lipopolysaccharide-activated ddY mouse macrophages by MTT method; assay type: cell-based; conditions: macrophage
Outline: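 Thioglycolate-elicited ddY mouse peritoneal macrophages were treated for 20 h with 10 µg/mL LPS plus compound (1-100 µM, 0.5% DMSO final). MTT (5 mg/mL in PBS) was then added for 4 h, and formazan was dissolved in 2-propanol with 0.04 M HCl. Absorbance was read at 570 nm (reference 655 nm), N = 4.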

[8] = Toxicity in lipopolysaccharide-activated ddY mouse macrophages at 30 uM by MTT method; assay type: cell-based; conditions: macrophage; outline: as §2
[9] = Inhibition of NOS; outline: as §1

Row | Compound | inhibition at 100 µM (Macrophage [1]) [%] | Activity [2] | inhibition at 1 µM (Macrophage [3]) [%] | inhibition at 10 µM (Macrophage [4]) [%] | inhibition at 30 µM (Macrophage [5]) [%] | inhibition at 3 µM (Macrophage [6]) [%] | Activity [7] | Activity [8] | IC50 [9] [µM]
1 | Cc1c(O)cc2c(c1O)C(=O)c1ccc(O)cc1C2=O | 99.6 | Toxic | 4.9 | 37.5 | 99.5 | 7.9 |  |  | 
2 | CC(=O)OC[C@@]12CC[C@@]3(C)[C@H]4C(=CC[C@]3(C)[C@H]1[C@H](OC(C)=O)C[C@H]2C(C)C)[C@@]1(C)CC[C@H](OC(C)=O)C(C)(C)[C@@H]1C[C@@H]4OC(C)=O | 6.6 |  | 5.3 | -1.2 | 0 | 10.6 |  |  | 
3 | CC(=O)OC[C@@]12CC[C@@]3(C)[C@H]4C(=CC[C@]3(C)[C@H]1[C@H](O)C[C@H]2C(C)C)[C@@]1(C)C[C@@H](O)C(=O)C(C)(C)[C@@H]1C[C@@H]4O | 15.4 |  | -1.1 | 0 | -5.8 | -1.5 |  |  | 
4 | CC(=O)OC[C@@]12CC[C@@]3(C)[C@H]4C(=CC[C@]3(C)[C@H]1[C@H](O)C[C@H]2C(C)C)[C@@]1(C)CC[C@H](O)C(C)(C)[C@@H]1C[C@@H]4O | 25.5 | Toxic | 5.2 | 4.7 | -7.4 | 11.1 |  |  | 
5 | CC(C)[C@@H]1C[C@@H](O)[C@H]2[C@@]1(CO)CC[C@@]1(C)[C@H]3C(=CC[C@]21C)[C@@]1(C)C[C@@H](O)C(=O)C(C)(C)[C@@H]1C[C@@H]3O | 40.3 |  | -9.6 | 2.1 | 1.8 | -10.3 |  |  | 
6 | CC(=O)OC[C@@]12CC[C@@]3(C)[C@H]4C(=CC[C@]3(C)[C@H]1[C@H](O)C[C@H]2C(C)C)[C@@]1(C)C[C@@H](O)[C@H](O)C(C)(C)[C@@H]1C[C@@H]4O | 76.5 |  | 17 | 4.3 | -11.1 | 5.3 | Non-toxic |  | 
7 | CC(=O)OC[C@@]12CC[C@@]3(C)[C@H]4C(=CC[C@]3(C)[C@H]1[C@H](OC(C)=O)C[C@H]2C(C)C)[C@@]1(C)C[C@@H](OC(C)=O)[C@H](OC(C)=O)C(C)(C)[C@@H]1C[C@@H]4OC(C)=O | 28.4 |  | 7.7 | 18.7 | 25.5 | 9.5 |  |  | 
8 | COc1cc(O)cc(OC)c1C(=O)O | 28 |  | 9.5 | 7.5 | 7.2 | 9.3 |  |  | 
9 | CC(=O)OC[C@@]12CC[C@@]3(C)[C@H]4C(=CC[C@]3(C)[C@H]1[C@H](O)C[C@H]2C(C)C)[C@@]1(C)C[C@@H](OC(C)=O)[C@H](O)C(C)(C)[C@@H]1C[C@@H]4O | 77.1 |  | 20.2 | -12 | -7.9 | 21.3 | Non-toxic |  | 
10 | CC(=O)OC[C@@]12CC[C@@]3(C)[C@H]4C(=CC[C@]3(C)[C@H]1[C@H](OC(C)=O)C[C@H]2C(C)C)[C@@]1(C)C[C@@H](OC(C)=O)C(=O)C(C)(C)[C@@H]1C[C@@H]4OC(C)=O | 23 |  | 1.7 | 12.5 | 18.7 | 7.3 |  |  | 
11 | COc1cc(C[C@@H](CO)[C@H](CO)Cc2ccc(O)c(OC)c2)ccc1O [(+)-SECOISOLARICIRESINOL] | -12.5 |  | 5.9 | 6.5 | 0.9 | -7.3 |  |  | 
12 | COc1cc([C@H]2c3cc(O)c(OC)cc3C[C@@H](CO)[C@@H]2CO)ccc1O [ISOLARICIRESINOL] | 7.5 |  | -0.2 | 0.6 | 5.1 | -0.6 |  |  | 
13 | COc1cc(C[C@H]2CO[C@H](c3ccc(O)c(OC)c3)[C@H]2CO)ccc1O [LARICIRESINOL] | 11.9 |  | 4 | 5.5 | -8.2 | 3 |  |  | 
14 | CC(=O)O[C@@H]1C[C@]2(C)C3=CC[C@]4(C)[C@H]5[C@@H]6C[C@@H](C(C)C)[C@@]5(CC[C@@]4(C)[C@@H]3[C@@H](O)C[C@H]2C(C)(C)[C@H]1O[C@@H]1O[C@H](CO)[C@@H](O)[C@H](O)[C@H]1O)CO6 [RUBIANOSIDE I] | -3.2 |  | 5.1 | -8 | 1.5 | -0.3 |  |  | 
15 | CC(C)[C@@H]1C[C@@H](O)[C@H]2[C@@]1(CO)CC[C@@]1(C)[C@H]3C(=CC[C@]21C)[C@@]1(C)CC[C@H](O)C(C)(C)[C@@H]1C[C@@H]3O [RUBIARBONOL A] | 86.3 | Toxic | 6.3 | -4.2 | 2.9 | 4.2 |  | Toxic | 
16 | CC(C)[C@@H]1C[C@@H](O)[C@H]2[C@@]1(CO)CC[C@@]1(C)[C@H]3C(=CC[C@]21C)[C@@]1(C)C[C@@H](O)[C@H](O)C(C)(C)[C@@H]1C[C@@H]3O [RUBIARBONOL F] | 60.4 | Toxic | 9.6 | 15.4 | 22 | 7.9 |  |  | 
17 | CC(C)[C@@H]1C[C@@H](O)[C@H]2[C@@]1(CO)CC[C@@]1(C)[C@H]3C(=CC[C@]21C)[C@@]1(C)CCC(=O)C(C)(C)[C@@H]1C[C@@H]3O [RUBIARBONONE B] | 19.7 |  | 4.3 | -13.7 | 16.9 | -9.7 |  |  | 
18 | CC(=O)OC[C@@]12CC[C@@]3(C)[C@H]4C(=CC[C@]3(C)[C@H]1[C@H](O)C[C@H]2C(C)C)[C@@]1(C)CCC(=O)C(C)(C)[C@@H]1C[C@@H]4O [RUBIARBONONE C] | 90.3 | Toxic | -2.1 | -2.3 | 8 | 3.7 |  |  | 
19 | CNC(=N)NCCC[C@H](N)C(=O)O [TILARGININE] | 63.1 |  | 5.9 | 15 | 34.1 | 10.3 |  |  | 57
20 | COc1cc(C(=O)O)ccc1O [VANILLIC ACID] | 5.9 |  | 5.9 | 8.2 | -3.6 | 16.2 |  |  | 
